Key:
[1] = system: Syncephalastrum racemosum; test: Antimicrobial activity against Syncephalastrum racemosum at 1 to 5 ug/ml by agar well diffusion method; format: functional
In short: (§1)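 Agar well diffusion against bacteria and fungi. Inhibition zone is scored beyond the control: ++ 0.6–1.0 cm, + 0.1–0.5 cm, 0 no inhibition.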

[2] = system: Candida albicans; test: Antimicrobial activity against Candida albicans at 1 to 5 ug/ml by agar well diffusion method; format: functional; in short: as §1
[3] = system: Bacillus subtilis; test: Antimicrobial activity against Bacillus subtilis at 1 to 5 ug/ml by agar well diffusion method; format: functional; in short: as §1
[4] = system: MOLT-4; test: Growth inhibition of human MOLT4 cells assessed as cell growth at 1 M after 48 hrs by sulforhodamine B assay; format: functional; parameters: scale not given: the % may be the effect or the level left
In short: (§2)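 NCI 60-cell screen at a single high dose. Cells are grown in RPMI 1640 with 5% FBS and 2 mM L-glutamine, then plated at 5000–40,000 cells/well and held 24 h at 37 °C in 5% CO2 at 100% humidity. Drug is then added and plates are incubated another 48 h, with SRB staining as read-out. Results are given as growth percent (100 = no inhibition, 0 = no net growth, negative = lethality).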

[5] = Growth inhibition of human […] cells assessed as cell growth at 1 M after 48 hrs by sulforhodamine B assay; format: functional; parameters: scale not given: the % may be the effect or the level left; in short: as §2
[6] = system: EKVX; test: Growth inhibition of human EKVX cells assessed as cell growth at 1 M after 48 hrs by sulforhodamine B assay; format: functional; parameters: scale not given: the % may be the effect or the level left; in short: as §2
[7] = system: HOP-92; test: Growth inhibition of human HOP92 cells assessed as cell growth at 1 M after 48 hrs by sulforhodamine B assay; format: functional; parameters: scale not given: the % may be the effect or the level left; in short: as §2
[8] = system: NCI-H322M; test: Growth inhibition of human NCI-H322M cells assessed as cell growth at 1 M after 48 hrs by sulforhodamine B assay; format: functional; parameters: scale not given: the % may be the effect or the level left; in short: as §2
[9] = system: NCI-H460; test: Growth inhibition of human NCI-H460 cells assessed as cell growth at 1 M after 48 hrs by sulforhodamine B assay; format: functional; parameters: scale not given: the % may be the effect or the level left; in short: as §2
[10] = system: COLO 205; test: Growth inhibition of human COLO205 cells assessed as cell growth at 1 M after 48 hrs by sulforhodamine B assay; format: functional; parameters: scale not given: the % may be the effect or the level left; in short: as §2
[11] = system: HCC 2998; test: Growth inhibition of human HCC2998 cells assessed as cell growth at 1 M after 48 hrs by sulforhodamine B assay; format: functional; parameters: scale not given: the % may be the effect or the level left; in short: as §2
[12] = system: HCT-116; test: Growth inhibition of human HCT116 cells assessed as cell growth at 1 M after 48 hrs by sulforhodamine B assay; format: functional; parameters: scale not given: the % may be the effect or the level left; in short: as §2
[13] = system: HCT-15; test: Growth inhibition of human HCT15 cells assessed as cell growth at 1 M after 48 hrs by sulforhodamine B assay; format: functional; parameters: scale not given: the % may be the effect or the level left; in short: as §2
[14] = system: HT-29; test: Growth inhibition of human HT-29 cells assessed as cell growth at 1 M after 48 hrs by sulforhodamine B assay; format: functional; parameters: scale not given: the % may be the effect or the level left; in short: as §2
[15] = system: KM12; test: Growth inhibition of human KM12 cells assessed as cell growth at 1 M after 48 hrs by sulforhodamine B assay; format: functional; parameters: scale not given: the % may be the effect or the level left; in short: as §2
[16] = system: SF-295; test: Growth inhibition of human SF295 cells assessed as cell growth at 1 M after 48 hrs by sulforhodamine B assay; format: functional; parameters: scale not given: the % may be the effect or the level left
In short: (§3)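 NCI 60-cell panel screen, single dose (1.0 M as printed). Cells grown in RPMI 1640 with 5% fetal bovine serum and 2 mM L-glutamine, seeded at 5000–40,000 cells/well, preincubated 24 h at 37 °C in 5% CO2 at 100% humidity, then exposed to compound for 48 h. Sulforhodamine B staining read-out. Result given as growth percent: 100 = no inhibition, 0 = no net growth, negative = lethality.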

[17] = system: SF-539; test: Growth inhibition of human SF539 cells assessed as cell growth at 1 M after 48 hrs by sulforhodamine B assay; format: functional; parameters: scale not given: the % may be the effect or the level left; in short: as §3
[18] = system: SNB-19; test: Growth inhibition of human SNB19 cells assessed as cell growth at 1 M after 48 hrs by sulforhodamine B assay; format: functional; parameters: scale not given: the % may be the effect or the level left; in short: as §3
[19] = system: SNB-75; test: Growth inhibition of human SNB75 cells assessed as cell growth at 1 M after 48 hrs by sulforhodamine B assay; format: functional; parameters: scale not given: the % may be the effect or the level left; in short: as §3
[20] = system: U-251; test: Growth inhibition of human U251 cells assessed as cell growth at 1 M after 48 hrs by sulforhodamine B assay; format: functional; parameters: scale not given: the % may be the effect or the level left; in short: as §3
[21] = system: LOX IMVI; test: Growth inhibition of human LOXIMVI cells assessed as cell growth at 1 M after 48 hrs by sulforhodamine B assay; format: functional; parameters: scale not given: the % may be the effect or the level left; in short: as §2
[22] = system: SK-MEL-28; test: Growth inhibition of human SK-MEL-28 cells assessed as cell growth at 1 M after 48 hrs by sulforhodamine B assay; format: functional; parameters: scale not given: the % may be the effect or the level left; in short: as §3
[23] = system: SK-MEL-5; test: Growth inhibition of human SK-MEL-5 cells assessed as cell growth at 1 M after 48 hrs by sulforhodamine B assay; format: functional; parameters: scale not given: the % may be the effect or the level left; in short: as §3
[24] = system: OVCAR-3; test: Growth inhibition of human OVCAR3 cells assessed as cell growth at 1 M after 48 hrs by sulforhodamine B assay; format: functional; parameters: scale not given: the % may be the effect or the level left; in short: as §2
[25] = system: NCI/ADR-RES; test: Growth inhibition of human NCI/ADR-RES cells assessed as cell growth at 1 M after 48 hrs by sulforhodamine B assay; format: functional; parameters: scale not given: the % may be the effect or the level left; in short: as §2
[26] = system: SK-OV-3; test: Growth inhibition of human SKOV3 cells assessed as cell growth at 1 M after 48 hrs by sulforhodamine B assay; format: functional; parameters: scale not given: the % may be the effect or the level left; in short: as §3
[27] = system: 786-0; test: Growth inhibition of human 786-0 cells assessed as cell growth at 1 M after 48 hrs by sulforhodamine B assay; format: functional; parameters: scale not given: the % may be the effect or the level left; in short: as §2
[28] = system: A498; test: Growth inhibition of human A498 cells assessed as cell growth at 1 M after 48 hrs by sulforhodamine B assay; format: functional; parameters: scale not given: the % may be the effect or the level left; in short: as §2
[29] = system: TK-10; test: Growth inhibition of human TK10 cells assessed as cell growth at 1 M after 48 hrs by sulforhodamine B assay; format: functional; parameters: scale not given: the % may be the effect or the level left; in short: as §3
[30] = system: DU-145; test: Growth inhibition of human DU145 cells assessed as cell growth at 1 M after 48 hrs by sulforhodamine B assay; format: functional; parameters: scale not given: the % may be the effect or the level left; in short: as §2
[31] = system: MCF7; test: Growth inhibition of human MCF7 cells assessed as cell growth at 1 M after 48 hrs by sulforhodamine B assay; format: functional; parameters: scale not given: the % may be the effect or the level left; in short: as §2
[32] = system: BT-549; test: Growth inhibition of human BT549 cells assessed as cell growth at 1 M after 48 hrs by sulforhodamine B assay; format: functional; parameters: scale not given: the % may be the effect or the level left; in short: as §2
[33] = species on record: Rattus norvegicus; test: Acute toxicity in albino rat; format: organism-based; conditions: in vivo
In short: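 Male albino rats received injections of increasing doses. LD50 and LD90, the doses killing 50% and 90% of the animals, were calculated by the Austen and Brocklehurst method.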

[34] = system: Rattus norvegicus; test: Effect on circulating testosterone and dihydrotestosterone level in sc dosed Sprague-Dawley rat by radioimmunoassay; format: functional
In short: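 Rats were given a range of doses of the 5α-reductase inhibitors. Serum testosterone and DHT were measured by radioimmunoassay with specific antisera, without prior chromatography. Serum (0.5 mL) was extracted with 2 mL peroxide-free diethyl ether by shaking for 60 s. Levels were compared with vehicle-treated controls, and ED50 was derived.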

[35] = system: Rattus norvegicus; test: Effect on circulating testosterone and dihydrotestosterone level in sc dosed Sprague-Dawley rat by radioimmunoassay relative to anastrozole; format: functional
In short: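 Serum testosterone and DHT were measured by RIA in ether extracts of serum (0.5 mL serum, 2 mL diethyl ether, 60 s shaking), without chromatography, in rats dosed at several levels. Relative potency is the ED50 of anastrozole divided by the ED50 of the test agent, where ED50 is the dose giving 50% of the pharmacological response.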

[36] = system: Aspergillus fumigatus; test: Antimicrobial activity against Aspergillus fumigatus at 1 to 5 ug/ml by agar well diffusion method; format: functional; in short: as §1
[37] = system: Penicillium italicum; test: Antimicrobial activity against Penicillium italicum at 1 to 5 ug/ml by agar well diffusion method; format: functional; in short: as §1

SMILES | diameter of the inhibition zone (DIZ) [1] [cm] | diameter of the inhibition zone (DIZ) [2] [cm] | diameter of the inhibition zone (DIZ) [3] [cm] | Activity [4] [%] | Activity [5] [%] | Activity [6] [%] | Activity [7] [%] | Activity [8] [%] | Activity [9] [%] | Activity [10] [%] | Activity [11] [%] | Activity [12] [%] | Activity [13] [%] | Activity [14] [%] | Activity [15] [%] | Activity [16] [%] | Activity [17] [%] | Activity [18] [%] | Activity [19] [%] | Activity [20] [%] | further results
Cc1ccc(N/N=C(\C(=O)c2ccc(Cl)cc2)c2nc(C)cc(=O)[nH]2)cc1 | 0 | 0 | 0 | 98.62 | 85.08 | 91.46 | 90.99 | 106.17 | 105.3 | 116.23 | 115.84 | 86.94 | 110.86 | 110.66 | 114.61 | 90.05 | 85.29 | 103.64 | 115.66 | 103.37 | Activity [21]: 92.62%; Activity [22]: 117.97%; Activity [23]: 82.48%; Activity [24]: 95.76%; Activity [25]: 102.57%; Activity [26]: 115.86%; Activity [27]: 82.91%; Activity [28]: 107.77%; Activity [29]: 136.08%; Activity [30]: 102.09%; Activity [31]: 91.01%; Activity [32]: 117.79%; LD50 [33]: 2.663 mg/kg; LD90 [33]: 4.35687 mg/kg; ED50 [34]: 0.000173 mg/kg; Ratio ED50 [35]: 6.301; diameter of the inhibition zone (DIZ) [36]: 0 cm; diameter of the inhibition zone (DIZ) [37]: 0 cm
Cc1cc(=O)[nH]c(/C(=N/Nc2ccccc2)C(=O)c2ccc(Cl)cc2)n1 | 0 | 0 | 0 | 39.84 | 96.57 | 103.39 | 88.71 | 107.24 | 108.76 | 105.71 | 109.1 | 86.88 | 112.06 | 105.27 | 101.95 | 75.72 | 92.33 | 95.47 | 128.46 | 106.82 | Activity [21]: 98.95%; Activity [22]: 110.14%; Activity [23]: 92.44%; Activity [24]: 97.53%; Activity [25]: 105.88%; Activity [26]: 98.31%; Activity [27]: 82.24%; Activity [28]: 83.96%; Activity [29]: 65.49%; Activity [30]: 104.88%; Activity [31]: 90.11%; Activity [32]: 97.44%; LD50 [33]: 2.11122 mg/kg; LD90 [33]: 3.24592 mg/kg; ED50 [34]: 0.000211 mg/kg; Ratio ED50 [35]: 5.166; diameter of the inhibition zone (DIZ) [36]: 0 cm; diameter of the inhibition zone (DIZ) [37]: 0 cm
CC(=O)c1ccc(N/N=C(\C(=O)c2ccc(Cl)cc2)c2nc(C)cc(=O)[nH]2)cc1 | 0 | 0 | 0 | 84.16 | 91.91 | 105.04 | 97.73 | 100.21 | 103.13 | 121.73 | 111.21 | 90.39 | 96.72 | 101.59 | 100.14 | 95.38 | 90.87 | 95.91 | 91.94 | 96.78 | Activity [21]: 90.57%; Activity [22]: 106.93%; Activity [23]: 88.4%; Activity [24]: 104.16%; Activity [25]: 93.99%; Activity [26]: 95.27%; Activity [27]: 103.17%; Activity [28]: 97.59%; Activity [29]: 120.15%; Activity [30]: 95.47%; Activity [31]: 89.39%; Activity [32]: 99.42%; LD50 [33]: 1.87034 mg/kg; LD90 [33]: 2.25087 mg/kg; ED50 [34]: 0.000698 mg/kg; Ratio ED50 [35]: 1.562; diameter of the inhibition zone (DIZ) [36]: 0 cm; diameter of the inhibition zone (DIZ) [37]: 0 cm

From ChEMBL document CHEMBL1629486, “Antimicrobial, antitumor and 5α-reductase inhibitor activities of some hydrazonoyl substituted pyrimidinones” (Eur J Med Chem, 2010)
